Assays:
Assay type in all cases: functional
[1] = system: Mus musculus; experiment: Analgesic activity in ICR mouse assessed as increase in pain threshold variation at 20 umol/kg, po administered as single dose measured after 30 mins by tail flick test
How it was run: (§1)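 Tail-flick test in mice housed 12/12 h light/dark at 21 ± 2 °C for one day. A single oral dose of 20 µmol/kg was given in 0.2 ml normal saline; vehicle controls got saline alone. Basal threshold was measured four times, then every 30 min to 180 min, with a 10 s cut-off. PTV = (post − basal)/basal. n = 12, mean ± SD%, one-way ANOVA.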

[2] = system: Mus musculus; experiment: Analgesic activity in ICR mouse assessed as increase in pain threshold variation at 20 umol/kg, po administered as single dose measured after 150 mins by tail flick test; how it was run: as §1
[3] = system: Mus musculus; experiment: Analgesic activity in ICR mouse assessed as increase in pain threshold variation at 20 umol/kg, po administered as single dose measured after 60 mins by tail flick test; how it was run: as §1
[4] = system: Mus musculus; experiment: Analgesic activity in ICR mouse assessed as increase in pain threshold variation at 20 umol/kg, po administered as single dose measured after 120 mins by tail flick test; how it was run: as §1
[5] = system: Mus musculus; experiment: Analgesic activity in ICR mouse assessed as increase in pain threshold variation at 20 umol/kg, po administered as single dose measured after 180 mins by tail flick test; how it was run: as §1
[6] = system: Mus musculus; experiment: Analgesic activity in ICR mouse assessed as increase in pain threshold variation at 20 umol/kg, po administered as single dose measured after 90 mins by tail flick test; how it was run: as §1
[7] = system: Mus musculus; experiment: Antiinflammatory activity in ICR mouse assessed as inhibition of xylene-induced ear edema at 20 umol/kg, po
How it was run: (§2)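 Male ICR mice (20 ± 2 g), 12 per group, were dosed orally: test agents as suspensions in normal saline, aspirin in CMC. After 30 min, 0.03 ml xylene was applied to both surfaces of the right ear, with the left ear as control. After 2 h the mice were killed, 8 mm ear discs were weighed, and edema was taken as right minus left weight.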

[8] = system: Mus musculus; experiment: Antiinflammatory activity in ICR mouse assessed as inhibition of xylene-induced ear edema at 165 umol/kg, po; how it was run: as §2
[9] = system: Mus musculus; experiment: Analgesic activity in ICR mouse assessed as increase in pain threshold variation at 165 umol/kg, po administered as single dose measured after 180 mins by tail flick test
[10] = system: Mus musculus; experiment: Analgesic activity in ICR mouse assessed as increase in pain threshold variation at 165 umol/kg, po administered as single dose measured after 150 mins by tail flick test
[11] = system: Mus musculus; experiment: Analgesic activity in ICR mouse assessed as increase in pain threshold variation at 165 umol/kg, po administered as single dose measured after 30 mins by tail flick test
[12] = system: Mus musculus; experiment: Analgesic activity in ICR mouse assessed as increase in pain threshold variation at 165 umol/kg, po administered as single dose measured after 120 mins by tail flick test
[13] = system: Mus musculus; experiment: Analgesic activity in ICR mouse assessed as increase in pain threshold variation at 165 umol/kg, po administered as single dose measured after 90 mins by tail flick test
[14] = system: Mus musculus; experiment: Analgesic activity in ICR mouse assessed as increase in pain threshold variation at 165 umol/kg, po administered as single dose measured after 60 mins by tail flick test
[15] = system: Mus musculus; experiment: Analgesic activity in ICR mouse assessed as increase in pain threshold variation at 20 umol/kg, ip administered as single dose measured after 30 mins by tail flick test
How it was run: (§3)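 Mice were housed on a 12/12 light/dark cycle at 21 ± 2 °C for one day before use. Each got a single intraperitoneal dose of 20 µmol/kg in normal saline; vehicle controls got […]. Tail-flick basal threshold was read four times, then every 30 min to 180 min with a 10 s cut-off. PTV = (post-dose threshold − basal)/basal. n = 12, mean ± SD, one-way ANOVA.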

[16] = system: Mus musculus; experiment: Analgesic activity in ICR mouse assessed as increase in pain threshold variation at 20 umol/kg, ip administered as single dose measured after 180 mins by tail flick test; how it was run: as §3
[17] = system: Mus musculus; experiment: Analgesic activity in ICR mouse assessed as increase in pain threshold variation at 20 umol/kg, ip administered as single dose measured after 120 mins by tail flick test; how it was run: as §3
[18] = system: Mus musculus; experiment: Analgesic activity in ICR mouse assessed as increase in pain threshold variation at 20 umol/kg, ip administered as single dose measured after 90 mins by tail flick test; how it was run: as §3
[19] = system: Mus musculus; experiment: Analgesic activity in ICR mouse assessed as increase in pain threshold variation at 20 umol/kg, ip administered as single dose measured after 60 mins by tail flick test; how it was run: as §3
[20] = system: Mus musculus; experiment: Analgesic activity in ICR mouse assessed as increase in pain threshold variation at 20 umol/kg, ip administered as single dose measured after 150 mins by tail flick test; how it was run: as §3
[21] = system: Mus musculus; experiment: Antiinflammatory activity in ICR mouse assessed as inhibition of xylene-induced ear edema at 5 umol/kg, po; how it was run: as §2
[22] = system: Mus musculus; experiment: Antiinflammatory activity in ICR mouse assessed as inhibition of xylene-induced ear edema at 10 umol/kg, po; how it was run: as §2
[23] = system: Mus musculus; experiment: Analgesic activity in ICR mouse assessed as increase in pain threshold variation at 0.2 umol/kg, ip administered as single dose measured after 30 mins by tail flick test
How it was run: (§4)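 Mice were housed 12/12 h light/dark at 21 ± 2 °C for one day, then given a single dose. Tail-flick basal threshold was read four times, then every 30 min up to 180 min, with a 10 s cut-off. PTV = (post-dose threshold − basal)/basal. n = 12, mean ± SD%, one-way ANOVA against saline vehicle at each time point.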

[24] = system: Mus musculus; experiment: Analgesic activity in ICR mouse assessed as increase in pain threshold variation at 0.2 umol/kg, ip administered as single dose measured after 150 mins by tail flick test; details: in the assay text read “po administered” for “ip administered”; how it was run: as §4
[25] = system: Mus musculus; experiment: Analgesic activity in ICR mouse assessed as increase in pain threshold variation at 2 umol/kg, ip administered as single dose measured after 120 mins by tail flick test; details: in the assay text read “po administered” for “ip administered”; how it was run: as §4
[26] = system: Mus musculus; experiment: Analgesic activity in ICR mouse assessed as increase in pain threshold variation at 2 umol/kg, ip administered as single dose measured after 30 mins by tail flick test; details: in the assay text read “po administered” for “ip administered”; how it was run: as §4
[27] = system: Mus musculus; experiment: Analgesic activity in ICR mouse assessed as increase in pain threshold variation at 2 umol/kg, ip administered as single dose measured after 90 mins by tail flick test; details: in the assay text read “po administered” for “ip administered”; how it was run: as §4
[28] = system: Mus musculus; experiment: Analgesic activity in ICR mouse assessed as increase in pain threshold variation at 0.2 umol/kg, ip administered as single dose measured after 180 mins by tail flick test; details: in the assay text read “po administered” for “ip administered”; how it was run: as §4
[29] = system: Mus musculus; experiment: Analgesic activity in ICR mouse assessed as increase in pain threshold variation at 0.2 umol/kg, ip administered as single dose measured after 90 mins by tail flick test; how it was run: as §4
[30] = system: Mus musculus; experiment: Analgesic activity in ICR mouse assessed as increase in pain threshold variation at 0.2 umol/kg, ip administered as single dose measured after 120 mins by tail flick test; how it was run: as §4
[31] = system: Mus musculus; experiment: Analgesic activity in ICR mouse assessed as increase in pain threshold variation at 2 umol/kg, ip administered as single dose measured after 60 mins by tail flick test; details: in the assay text read “po administered” for “ip administered”; how it was run: as §4
[32] = system: Mus musculus; experiment: Analgesic activity in ICR mouse assessed as increase in pain threshold variation at 2 umol/kg, ip administered as single dose measured after 150 mins by tail flick test; details: in the assay text read “po administered” for “ip administered”; how it was run: as §4
[33] = system: Mus musculus; experiment: Analgesic activity in ICR mouse assessed as increase in pain threshold variation at 0.2 umol/kg, ip administered as single dose measured after 60 mins by tail flick test; how it was run: as §4
[34] = system: Mus musculus; experiment: Analgesic activity in ICR mouse assessed as increase in pain threshold variation at 2 umol/kg, ip administered as single dose measured after 180 mins by tail flick test; how it was run: as §4

| Compound | Activity [1] [%] | Activity [2] [%] | Activity [3] [%] | Activity [4] [%] | Activity [5] [%] | Activity [6] [%] | inhibition in vivo at 20 µmol/kg [7] [%] | inhibition in vivo at 5 µmol/kg [21] [%] | inhibition in vivo at 10 µmol/kg [22] [%] | further results |
| --- | --- | --- | --- | --- | --- | --- | --- | --- | --- | --- |
| COC(CC(OC)OC)OC | 6.22 | 11.8 | 11.84 | 11.93 | 11.89 | 12.15 | – | – | – | – |
| COC(=O)[C@H](COCc1ccccc1)/N=C/C=C/N[C@@H](COCc1ccccc1)C(=O)OC | 32.18 | 34.17 | 34.87 | 37.48 | 33.33 | 36.24 | 55 | – | – | – |
| CC(=O)Oc1ccccc1C(=O)O [ASPIRIN] | – | – | – | – | – | – | – | – | – | inhibition in vivo at 165 µmol/kg [8]: 65.1%; Activity [9]: 14.65%; Activity [10]: 14.59%; Activity [11]: 12.88%; Activity [12]: 16.46%; Activity [13]: 19.79%; Activity [14]: 18.69% |
| CN1CC[C@]23c4c5ccc(O)c4O[C@H]2[C@@H](O)C=C[C@H]3[C@H]1C5 [MORPHINE] | – | – | – | – | – | – | – | – | – | Activity [15]: 147%; Activity [16]: 32.9%; Activity [17]: 64.9%; Activity [18]: 122.7%; Activity [19]: 177.6%; Activity [20]: 36.7% |
| COC(=O)[C@H](C)N | 7.37 | 11.01 | 12.66 | 11.55 | 11.44 | 12.02 | – | – | – | – |
| COC(=O)[C@H](CC(C)C)/N=C/C=C/N[C@@H](CC(C)C)C(=O)OC | 26.52 | 42.38 | 29.79 | 45.12 | 41.84 | 40.37 | 88.6 | 73.1 | 80.9 | – |
| CCC(C)[C@H](/N=C/C=C/N[C@H](C(=O)OC)C(C)CC)C(=O)OC (some centres not stated) | 18.66 | 34.89 | 19.68 | 41.65 | 32.75 | 34.31 | 77.6 | 48.9 | 68 | – |
| COC(=O)[C@H](CCSC)/N=C/C=C/N[C@@H](CCSC)C(=O)OC | 28.73 | 22.05 | 29.93 | 23.37 | 21.18 | 31.61 | 25.4 | – | – | – |
| COC(=O)[C@H](C)/N=C/C=C/N[C@@H](C)C(=O)OC | 32.26 | 44.71 | 32.49 | 53.33 | 42.29 | 48.4 | 53.1 | 14.8 | 41.9 | Activity [23]: 12.24%; Activity [24]: 20.27%; Activity [25]: 35.87%; Activity [26]: 24.58%; Activity [27]: 30.94%; Activity [28]: 18.8%; Activity [29]: 17.41%; Activity [30]: 22.08%; Activity [31]: 25%; Activity [32]: 28.25%; Activity [33]: 16.79%; Activity [34]: 27.31% |
| COC(=O)[C@H](Cc1ccccc1)/N=C/C=C/N[C@@H](Cc1ccccc1)C(=O)OC | 28.22 | 35.33 | 28.92 | 40.67 | 30.66 | 35.82 | 36.8 | 12.9 | 25.4 | – |

Source: ChEMBL document CHEMBL1157630, “A class of novel Schiff's bases: Synthesis, therapeutic action for chronic pain, anti-inflammation and 3D QSAR analysis” (2010)
